The record followed here is ChEMBL document CHEMBL1142704, “Design and biological evaluation of linear and cyclic phosphopeptide ligands of the N-terminal SH2 domain of protein tyrosine phosphatase SHP-1” (J Med Chem, 2005).

The structures appear in SMILES notation. *1 amine or outer side, *2 acyl side, *3 side chain or, on linkers, in order; H or OH if unused. Where a SMILES comes first, the peptide text is derived from it. Bridges are numbered along the chain shown (N, C = ends). [ ]: non-standard residue; d: D form. X1 = O=C(CC[C@H](N[*:1])C(=O)[*:2])CN[*:3]; X4 = O=C([C@@H](N[*:1])C(O)c1ccccc1)[*:2]; X5 = O=C(CN[*:3])C[C@H](N[*:1])C(=O)[*:2]; pY = N[C@@H](Cc1ccc(OP(=O)(O)O)cc1)C(=O)O; hPhe = N[C@@H](CCc1ccccc1)C(=O)O; Tic = O=C(O)[C@@H]1Cc2ccccc2CN1; Nle = CCCC[C@H](N)C(=O)O; CO = O=C([*:1])[*:2]

Test [1] concerns the target T1, Tyrosine-protein phosphatase non-receptor type 6 (Homo sapiens, UniProt P29350). The test can be described thus: Concentration required to stimulate SHP-1 enzymatic activity by 50%. In outline: (§1)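 SHP-1 activity on p-nitrophenyl phosphate (10 mM) in 50 mM Hepes pH 7.4, 50 mM NaCl, 1 mM EDTA, 1 mM TCEP with 0-500 µM peptide. Enzyme (0.5 µg) added last, 30 min at room temperature, stopped with 1 M NaOH, A405 read. Activity relative to no-peptide enzyme. Duplicates, mean of three independent experiments. Not active: maximal activity ≤0.4 relative to Ros pY2267.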

Test [2] addresses T1, Tyrosine-protein phosphatase non-receptor type 6. The test can be described thus: Dissociation constant for the interaction with the GST-N-SH2 domain of SHP-1. In outline: (§2)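 SPR at room temperature in 10 mM Hepes pH 7.4, 150 mM NaCl, 3.4 mM EDTA, 0.005% Tween20. Biotinylated peptides captured on the chip to 20-40 RU. FPLC-purified GST-SHP-1 N-SH2 was injected 5 min at 30 µL/min, then dissociation was followed. Blank flow cell subtracted. Equilibrium RU vs domain concentration was fit to a one-site hyperbola for Kd.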

Test [3] has the same target. The test can be described thus: Dissociation constant for the interaction with the GST-N-SH2 domain of SHP-1; nb is no binding. In outline: as §2
For test [4] the target is unchanged. The test can be described thus: Concentration required to stimulate SHP-1 enzymatic activity by 50%; not active. The method in brief: as §1

T1 sequence (P29350 whole entry): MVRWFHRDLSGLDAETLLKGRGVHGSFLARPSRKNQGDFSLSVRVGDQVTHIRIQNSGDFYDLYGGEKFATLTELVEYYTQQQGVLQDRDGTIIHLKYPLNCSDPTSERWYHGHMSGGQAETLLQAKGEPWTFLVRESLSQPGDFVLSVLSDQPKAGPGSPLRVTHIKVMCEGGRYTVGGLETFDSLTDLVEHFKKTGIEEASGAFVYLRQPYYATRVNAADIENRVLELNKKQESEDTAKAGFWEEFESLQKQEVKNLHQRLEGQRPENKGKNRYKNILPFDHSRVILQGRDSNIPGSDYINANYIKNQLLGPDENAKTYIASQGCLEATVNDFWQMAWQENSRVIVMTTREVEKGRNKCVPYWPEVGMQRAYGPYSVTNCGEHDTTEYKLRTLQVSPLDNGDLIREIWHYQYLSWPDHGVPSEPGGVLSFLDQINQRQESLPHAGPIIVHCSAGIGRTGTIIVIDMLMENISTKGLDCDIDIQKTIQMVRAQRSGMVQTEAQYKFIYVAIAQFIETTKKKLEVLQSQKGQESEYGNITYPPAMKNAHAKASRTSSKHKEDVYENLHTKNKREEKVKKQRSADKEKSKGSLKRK

In the case of `CSCC[C@H](NC(=O)[C@H](Cc1ccc(OP(=O)(O)O)cc1)NC(=O)[C@H](CC(N)=O)NC(=O)[C@H](CC(C)C)NC(=O)CNC(=O)[C@@H](N)CCC(=O)O)C(=O)N[C@H](C(=O)N[C@@H](Cc1ccccc1)C(N)=O)C(C)C` (H-EGLN[pY]MVF-NH2), the EC50 in test [1] (read-out: EC50) worked out at 140 µM. Besides, the dissociation constant (Kd) in test [2] came to 1 µM.

Regarding `CSCC[C@H](NC(=O)[C@H](Cc1ccc(OP(=O)(O)O)cc1)NC(=O)[C@H](CC(N)=O)NC(=O)[C@H](CC(C)C)NC(=O)CNC(=O)[C@@H](N)CCC(=O)O)C(=O)N[C@H](C(=O)N[C@H](C(N)=O)C(O)c1ccccc1)C(C)C` (stereo partly specified) (H-EGLN[pY]MV[X4]-NH2), the 50% effective concentration (EC50) in test [1] (read-out: EC50) was determined as 85 µM. The compound also showed a dissociation constant (Kd) in test [2] of 0.29 µM.

In the case of `CC(C)C[C@H](NC(=O)[C@@H](NC(=O)[C@H](CCc1ccccc1)NC(=O)[C@H](Cc1ccc(OP(=O)(O)O)cc1)NC(=O)[C@H](CC(N)=O)NC(=O)[C@H](CC(C)C)NC(=O)CNC(=O)[C@@H](N)CCC(=O)O)C(C)C)C(N)=O` (H-EGLN[pY][hPhe]VL-NH2), the concentration giving a half-maximal response (EC50) in test [1] (read-out: EC50) is 140 µM. In test [2], this compound gave a Kd of 0.9 µM.

As to `CSCC[C@@H]1NC(=O)[C@H](Cc2ccc(OP(=O)(O)O)cc2)NC(=O)[C@@H](NC(=O)[C@H](CC(C)C)NC(=O)CNC(=O)[C@@H](N)CCC(=O)O)CCCCNC(=O)CC[C@@H](C(=O)N[C@@H](CC(C)C)C(=O)O)NC1=O` (H-EGLK[pY]MEL-OH; lactam 4-7), the dissociation constant (Kd) entry in test [3] was “Not Active”. Further, in test [4], the concentration giving a half-maximal response (EC50) entry is on record as “Not Active”.

Regarding `CSCC[C@@H]1NC(=O)[C@H](Cc2ccc(OP(=O)(O)O)cc2)NC(=O)[C@@H](NC(=O)[C@H](CC(C)C)NC(=O)CNC(=O)[C@@H](N)CCC(=O)O)CCCCNC(=O)NCC(=O)CC[C@@H](C(=O)N[C@@H](CC(C)C)C(=O)O)NC1=O` (H-EGLK[pY]M[X1]L-OH; linker 4-7 via CO), in test [1], the EC50 result was “Not Active”. Besides, in test [2], binding was put at a Kd of 0.21 µM.

For the compound `CSCC[C@H](NC(=O)[C@H](Cc1ccc(OP(=O)(O)O)cc1)NC(=O)[C@H](CC(N)=O)NC(=O)[C@H](CC(C)C)NC(=O)CNC(=O)[C@@H](N)CCC(=O)O)C(=O)N[C@H](C(=O)N[C@@H](CC(C)C)C(N)=O)C(C)C` (H-EGLN[pY]MVL-NH2), in test [1] (read-out: EC50), the EC50 was determined as 160 µM. In addition, the equilibrium dissociation constant (Kd) in test [2] came to 1.44 µM.

As to `CC(C)C[C@H](NC(=O)[C@@H](NC(=O)[C@@H](NC(=O)[C@H](Cc1ccc(OP(=O)(O)O)cc1)NC(=O)[C@H](CC(N)=O)NC(=O)[C@H](CC(C)C)NC(=O)CNC(=O)[C@@H](N)CCC(=O)O)C(C)c1ccccc1)C(C)C)C(N)=O` (stereo in doubt; 5b), the EC50 in test [1] (read-out: EC50) came to 220 µM. Moreover, the Kd in test [2] turned out to be 0.16 µM.

On to `CCCC[C@H](NC(=O)[C@H](Cc1ccc(OP(=O)(O)O)cc1)NC(=O)[C@H](CC(N)=O)NC(=O)[C@H](CC(C)C)NC(=O)CNC(=O)[C@@H](N)CCC(=O)O)C(=O)N[C@H](C(=O)N[C@@H](Cc1ccccc1)C(N)=O)C(C)C` (H-EGLN[pY][Nle]VF-NH2), for which the EC50 in test [1] (read-out: EC50) was 60 µM. In test [2], the affinity, expressed as Kd, was 0.23 µM.

In the case of `CC(C)C[C@H](NC(=O)[C@@H](NC(=O)[C@H](Cc1ccccc1)NC(=O)[C@H](Cc1ccc(OP(=O)(O)O)cc1)NC(=O)[C@H](CC(N)=O)NC(=O)[C@H](CC(C)C)NC(=O)CNC(=O)[C@@H](N)CCC(=O)O)C(C)C)C(N)=O` (H-EGLN[pY]FVL-NH2), the 50% effective concentration (EC50) in test [1] (read-out: EC50) came out at 70 µM. The compound also had a Kd in test [2] of 0.69 µM.

For `CC(C)C[C@H](NC(=O)[C@@H](NC(=O)[C@@H](NC(=O)[C@H](Cc1ccc(OP(=O)(O)O)cc1)NC(=O)[C@H](CC(N)=O)NC(=O)[C@H](CC(C)C)NC(=O)CNC(=O)[C@@H](N)CCC(=O)O)C(C)c1ccccc1)C(C)C)C(N)=O` (stereo in doubt; 5a), the EC50 in test [1] (read-out: EC50) is 50 µM. The compound further returned a dissociation constant (Kd) in test [2] of 0.24 µM.

As for `CSCC[C@@H]1NC(=O)[C@H](Cc2ccc(OP(=O)(O)O)cc2)NC(=O)[C@@H](NC(=O)[C@H](CC(C)C)NC(=O)CNC(=O)[C@@H](N)CCC(=O)O)CCCCNC(=O)NCC(=O)C[C@@H](C(=O)N[C@@H](CC(C)C)C(=O)O)NC1=O` (H-EGLK[pY]M[X5]L-OH; linker 4-7 via CO), the concentration for a half-maximal effect (EC50) entry in test [4] is reported as “Not Active”. The same compound had a Kd in test [2] of 0.11 µM.

For `CC[C@H](C)[C@H](NC(=O)[C@@H]1Cc2ccccc2CN1C(=O)[C@H](Cc1ccc(OP(=O)(O)O)cc1)NC(=O)[C@H](CC(N)=O)NC(=O)[C@H](CC(C)C)NC(=O)CNC(=O)[C@@H](N)CCC(=O)O)C(=O)N1Cc2ccccc2C[C@H]1C(N)=O` (H-EGLN[pY][Tic]I[Tic]-NH2), the Kd result in test [3] is reported as “Not Active”. Further, the EC50 result in test [4] is recorded as “Not Active”.

Turning to `CC(C)C[C@H](NC(=O)[C@@H](NC(=O)[C@@H](NC(=O)[C@H](Cc1ccc(OP(=O)(O)O)cc1)NC(=O)[C@H](CC(N)=O)NC(=O)[C@H](CC(C)C)NC(=O)CNC(=O)[C@@H](N)CCC(=O)O)C(O)c1ccccc1)C(C)C)C(N)=O` (stereo partly specified) (H-EGLN[pY][X4]VL-NH2), the concentration for a half-maximal effect (EC50) in test [1] (read-out: EC50) was found to be 220 µM. The compound also registered an equilibrium dissociation constant (Kd) in test [2] of 1.08 µM.
